Measured values published in the M2OR odorant receptor database.
Substitutions are numbered along the chain they refer to.

Experiments:
Conditions in all cases: stereoisomer not certain
O10H2 = tested on: T1, O10H2
T1 sequence (whole entry): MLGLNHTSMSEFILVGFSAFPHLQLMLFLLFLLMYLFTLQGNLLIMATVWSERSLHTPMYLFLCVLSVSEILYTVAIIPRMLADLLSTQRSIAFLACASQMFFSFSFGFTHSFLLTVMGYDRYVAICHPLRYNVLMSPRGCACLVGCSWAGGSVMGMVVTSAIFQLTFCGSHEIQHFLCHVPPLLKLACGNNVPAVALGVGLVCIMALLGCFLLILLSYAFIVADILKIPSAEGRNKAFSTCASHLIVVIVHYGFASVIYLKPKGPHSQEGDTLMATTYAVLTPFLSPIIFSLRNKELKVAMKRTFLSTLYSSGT
Method in brief: (§1)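 Each entry records the cell line, G-protein, co-transfected protein and tags used. Methods varied with the source, often transient luciferase assays in mammalian cell lines. A receptor–molecule pair is called responsive (active) if the original authors judged its signal statistically different from baseline and non-responsive (inactive) otherwise.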

O10H3 R54H = tested on: T2, O10H3 R54H
T2 sequence (whole entry): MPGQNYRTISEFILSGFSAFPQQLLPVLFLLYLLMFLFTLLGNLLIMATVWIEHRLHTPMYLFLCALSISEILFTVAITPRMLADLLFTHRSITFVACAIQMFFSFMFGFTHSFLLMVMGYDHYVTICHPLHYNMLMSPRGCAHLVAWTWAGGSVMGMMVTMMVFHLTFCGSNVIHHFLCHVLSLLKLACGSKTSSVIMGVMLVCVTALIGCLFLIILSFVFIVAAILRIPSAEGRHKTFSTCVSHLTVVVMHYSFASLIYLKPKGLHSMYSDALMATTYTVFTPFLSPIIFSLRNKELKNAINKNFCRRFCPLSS
Method in brief: as §1

O10H4 I50V = tested on: T3, O10H4 I50V
T3 sequence (whole entry): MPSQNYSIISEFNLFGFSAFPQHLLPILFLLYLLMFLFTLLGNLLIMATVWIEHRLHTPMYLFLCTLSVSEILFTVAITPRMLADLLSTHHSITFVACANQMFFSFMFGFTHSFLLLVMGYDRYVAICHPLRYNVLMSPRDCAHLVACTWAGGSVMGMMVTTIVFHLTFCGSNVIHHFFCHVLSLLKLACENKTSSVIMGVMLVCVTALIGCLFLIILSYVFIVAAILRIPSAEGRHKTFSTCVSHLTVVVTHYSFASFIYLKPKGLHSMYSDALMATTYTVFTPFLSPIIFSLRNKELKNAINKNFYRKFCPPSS
Method in brief: as §1

O10H5 S268Y = tested on: T4, O10H5 S268Y
T4 sequence (whole entry): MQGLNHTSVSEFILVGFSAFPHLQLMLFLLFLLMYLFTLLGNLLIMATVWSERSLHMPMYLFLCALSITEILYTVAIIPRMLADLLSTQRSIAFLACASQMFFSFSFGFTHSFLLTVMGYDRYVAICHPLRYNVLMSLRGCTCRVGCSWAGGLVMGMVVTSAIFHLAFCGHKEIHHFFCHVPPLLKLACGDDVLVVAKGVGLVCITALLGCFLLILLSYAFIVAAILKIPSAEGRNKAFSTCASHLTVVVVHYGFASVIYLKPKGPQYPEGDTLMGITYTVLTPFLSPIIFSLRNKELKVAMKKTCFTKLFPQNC
Method in brief: as §1

O10J1 M62I I103M = tested on: T5, O10J1 M62I I103M
T5 sequence (whole entry): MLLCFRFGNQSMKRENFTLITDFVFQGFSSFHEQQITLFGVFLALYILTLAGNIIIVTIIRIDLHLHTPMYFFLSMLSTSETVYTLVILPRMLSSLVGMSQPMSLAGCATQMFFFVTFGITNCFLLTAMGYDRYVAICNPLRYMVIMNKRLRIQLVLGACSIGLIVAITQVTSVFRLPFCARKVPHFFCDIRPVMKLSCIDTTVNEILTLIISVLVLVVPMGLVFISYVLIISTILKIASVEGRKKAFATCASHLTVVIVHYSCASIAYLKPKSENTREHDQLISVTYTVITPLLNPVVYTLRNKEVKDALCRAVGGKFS
Method in brief: as §1

O10J1 M62I = tested on: T6, O10J1 M62I
T6 sequence (whole entry): T5 sequence (whole entry) with M103I
Method in brief: as §1

O10J3 Q235R E319G = tested on: T7, O10J3 Q235R E319G
T7 sequence (whole entry): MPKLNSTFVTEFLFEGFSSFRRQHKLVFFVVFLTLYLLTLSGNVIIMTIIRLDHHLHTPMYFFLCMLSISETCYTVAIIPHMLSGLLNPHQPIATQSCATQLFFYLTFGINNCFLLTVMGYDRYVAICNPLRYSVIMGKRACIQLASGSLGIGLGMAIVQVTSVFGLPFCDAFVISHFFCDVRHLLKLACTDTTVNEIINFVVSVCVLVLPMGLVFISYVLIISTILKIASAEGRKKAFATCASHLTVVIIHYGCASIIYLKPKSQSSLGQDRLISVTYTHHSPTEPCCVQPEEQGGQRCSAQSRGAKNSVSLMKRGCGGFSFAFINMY
Method in brief: as §1

O10P1 R195K = tested on: T8, O10P1 R195K
T8 sequence (whole entry): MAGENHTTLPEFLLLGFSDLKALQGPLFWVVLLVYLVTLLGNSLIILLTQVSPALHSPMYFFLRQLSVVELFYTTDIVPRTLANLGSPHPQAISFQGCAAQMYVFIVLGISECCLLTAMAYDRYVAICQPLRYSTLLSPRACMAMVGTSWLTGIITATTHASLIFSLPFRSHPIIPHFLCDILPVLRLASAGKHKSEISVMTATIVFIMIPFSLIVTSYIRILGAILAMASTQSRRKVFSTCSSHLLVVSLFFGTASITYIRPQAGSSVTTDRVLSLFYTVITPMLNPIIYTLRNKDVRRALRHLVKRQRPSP
Method in brief: as §1

O10Q1 E12D = tested on: T9, O10Q1 E12D
T9 sequence (whole entry): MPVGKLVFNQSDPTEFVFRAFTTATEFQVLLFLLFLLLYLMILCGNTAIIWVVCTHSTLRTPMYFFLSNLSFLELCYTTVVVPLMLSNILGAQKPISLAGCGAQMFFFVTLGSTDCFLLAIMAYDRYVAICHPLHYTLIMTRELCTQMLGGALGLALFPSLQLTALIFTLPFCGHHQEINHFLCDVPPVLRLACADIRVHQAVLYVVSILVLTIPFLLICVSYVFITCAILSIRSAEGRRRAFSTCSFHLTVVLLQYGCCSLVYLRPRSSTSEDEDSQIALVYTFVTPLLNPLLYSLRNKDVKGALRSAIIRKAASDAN
Method in brief: as §1

O10Q1 Q10R E12D = tested on: T10, O10Q1 Q10R E12D
T10 sequence (whole entry): T9 sequence (whole entry) with Q10R
Method in brief: as §1

Measured: odorant receptor agonist call

CC1=NC(C)C(C)S1 (stereo not given)
inactive: O10H2 | O10H3 R54H | O10H4 I50V | O10H5 S268Y | O10J1 M62I I103M | O10J1 M62I | O10J3 Q235R E319G | O10P1 R195K | O10Q1 E12D | O10Q1 Q10R E12D

CC1=C(O)C(=O)C(C)O1 (stereo not given)
inactive: O10H2 | O10H3 R54H | O10H4 I50V | O10H5 S268Y | O10J1 M62I I103M | O10J1 M62I | O10J3 Q235R E319G | O10P1 R195K | O10Q1 E12D | O10Q1 Q10R E12D

CC1=C(O)C(=O)OC1C (stereo not given)
inactive: O10H2 | O10H3 R54H | O10H4 I50V | O10H5 S268Y | O10J1 M62I I103M | O10J1 M62I | O10J3 Q235R E319G | O10P1 R195K | O10Q1 E12D | O10Q1 Q10R E12D

CCC1OC(=O)C(O)=C1C (stereo not given)
inactive: O10H2 | O10H3 R54H | O10H4 I50V | O10H5 S268Y | O10J1 M62I I103M | O10J1 M62I | O10J3 Q235R E319G | O10P1 R195K | O10Q1 E12D | O10Q1 Q10R E12D

CCCC(S)CCOC(C)=O (stereo not given)
inactive: O10H2 | O10H3 R54H | O10H4 I50V | O10H5 S268Y | O10J1 M62I I103M | O10J1 M62I | O10J3 Q235R E319G | O10P1 R195K | O10Q1 E12D | O10Q1 Q10R E12D

CCC1OC(C)=C(O)C1=O (stereo not given)
inactive: O10H2 | O10H3 R54H | O10H4 I50V | O10H5 S268Y | O10J1 M62I I103M | O10J1 M62I | O10J3 Q235R E319G | O10P1 R195K | O10Q1 E12D | O10Q1 Q10R E12D

Cc1cnc(C)c(C)n1
inactive: O10H2 | O10H3 R54H | O10H4 I50V | O10H5 S268Y | O10J1 M62I I103M | O10J1 M62I | O10J3 Q235R E319G | O10P1 R195K | O10Q1 E12D | O10Q1 Q10R E12D

CCCCCCC=CCCC=O
inactive: O10H2 | O10H3 R54H | O10H4 I50V | O10H5 S268Y | O10J1 M62I I103M | O10J1 M62I | O10J3 Q235R E319G | O10P1 R195K | O10Q1 E12D | O10Q1 Q10R E12D
